Consider 16 molecules from ChEMBL document CHEMBL4007421, “Discovery and Preclinical Characterization of 3-((4-(4-Chlorophenyl)-7-fluoroquinoline-3-yl)sulfonyl)benzonitrile, a Novel Non-acetylenic Metabotropic Glutamate Receptor 5 (mGluR5) Negative Allosteric Modulator for Psychiatric Indications” (J Med Chem, 2017).

SMILES strings stand for the structures.

Sequence of Metabotropic glutamate receptor 5 (Rattus norvegicus, UniProt P31424) (P31424 whole entry): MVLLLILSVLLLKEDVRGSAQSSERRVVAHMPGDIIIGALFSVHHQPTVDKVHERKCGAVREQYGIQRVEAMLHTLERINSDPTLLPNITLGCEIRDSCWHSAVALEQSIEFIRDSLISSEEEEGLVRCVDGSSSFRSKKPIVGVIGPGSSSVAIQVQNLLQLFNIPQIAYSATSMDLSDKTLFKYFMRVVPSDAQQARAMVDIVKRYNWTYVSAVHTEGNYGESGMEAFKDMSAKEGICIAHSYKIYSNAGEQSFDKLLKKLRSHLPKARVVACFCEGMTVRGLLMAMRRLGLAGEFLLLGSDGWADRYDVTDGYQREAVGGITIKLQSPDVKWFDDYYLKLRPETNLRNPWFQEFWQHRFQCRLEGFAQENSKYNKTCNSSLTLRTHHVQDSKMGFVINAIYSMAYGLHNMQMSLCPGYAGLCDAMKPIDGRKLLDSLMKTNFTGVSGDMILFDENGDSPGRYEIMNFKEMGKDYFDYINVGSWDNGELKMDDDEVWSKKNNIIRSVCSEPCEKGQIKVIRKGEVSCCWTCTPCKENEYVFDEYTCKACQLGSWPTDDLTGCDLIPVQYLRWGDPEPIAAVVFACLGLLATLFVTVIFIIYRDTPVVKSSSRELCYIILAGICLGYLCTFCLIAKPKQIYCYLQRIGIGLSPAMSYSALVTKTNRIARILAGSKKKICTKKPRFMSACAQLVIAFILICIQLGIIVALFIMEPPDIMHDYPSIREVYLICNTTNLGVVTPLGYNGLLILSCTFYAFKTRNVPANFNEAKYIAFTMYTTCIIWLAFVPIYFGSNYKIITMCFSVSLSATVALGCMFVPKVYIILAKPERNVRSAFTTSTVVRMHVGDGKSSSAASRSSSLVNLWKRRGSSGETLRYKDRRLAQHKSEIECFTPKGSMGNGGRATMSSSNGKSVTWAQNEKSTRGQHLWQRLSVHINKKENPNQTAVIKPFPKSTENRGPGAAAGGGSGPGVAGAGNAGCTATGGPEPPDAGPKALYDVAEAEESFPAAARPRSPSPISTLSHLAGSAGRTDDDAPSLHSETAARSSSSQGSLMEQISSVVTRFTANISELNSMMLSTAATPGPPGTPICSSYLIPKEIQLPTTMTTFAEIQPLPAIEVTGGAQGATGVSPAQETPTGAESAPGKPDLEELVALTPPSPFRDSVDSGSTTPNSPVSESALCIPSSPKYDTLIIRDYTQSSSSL

The subject of the first data set is Liver. Put plainly: Intrinsic clearance in rat liver microsomes at 2.5 uM assessed per gram of liver. It is filed as ADME, microsome.
Conditions: not given
A general note: Microsomes from liver hold many membrane-bound enzymes, among them those of drug oxidation.
Take `O=S(=O)(c1cc(Cl)cc(Cl)c1)c1cnc2c(F)cccc2c1-c1ccc(F)cc1`: the CLint came out at 1.06 mL/min/g.

Molecule `O=S(=O)(c1ccc(F)cc1)c1cnc2cc(Cl)ccc2c1-c1ccc(Cl)cc1` returned a CLint of 0.01 mL/min/g.

`O=S(=O)(c1ccc(F)cc1)c1cnc2ccc(F)cc2c1-c1ccc(Cl)cc1` yielded a CLint of 0.4 mL/min/g.

`N#Cc1ccc2ncc(S(=O)(=O)c3ccc(F)cc3)c(-c3ccc(Cl)cc3)c2c1`: the CLint worked out at 0.04 mL/min/g.

For the molecule `O=S(=O)(c1ccc(F)cc1)c1cnc2c(F)cccc2c1-c1ccc(Cl)cc1`, the CLint was 0.06 mL/min/g.

In the case of `O=S(=O)(c1ccc(F)cc1)c1cnc2c(F)cc(Cl)cc2c1-c1ccc(Cl)cc1`, the CLint came out at 0.09 mL/min/g.

On to `O=S(=O)(c1ccc(F)cc1)c1cnc2ccc(Cl)cc2c1-c1ccc(Cl)cc1`, for which the CLint was determined as 0.2 mL/min/g.

`N#Cc1ccc2c(-c3ccc(Cl)cc3)c(S(=O)(=O)c3ccc(F)cc3)cnc2c1` displayed a CLint of 0.01 mL/min/g.

Another data set concerns Rattus norvegicus. Nature of the data set: Anxiolytic activity in ip dosed Wistar rat assessed as increase in water drinking time during punished period administered as suspension by Vogel punished drinking conflict test. Conditions: read-out: MED. It is filed as functional. The procedure, abridged:
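Vogel punished-drinking test in rats, single i.p. or p.o. dose as suspension in 5% Tween 80; plasma sampled ~45 min after i.p. or ~75 min after p.o. dosing.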
Regarding `O=S(=O)(c1cc(Cl)cc(Cl)c1)c1cnc2c(F)cccc2c1-c1ccc(F)cc1`, the minimal effective dose was 30 mg/kg.

In another data set the target is Metabotropic glutamate receptor 5 (Rattus norvegicus) (UniProt P31424). Put plainly: Displacement of [3H]M-MPEP from rat mGluR5 expressed in rat cerebrocortical membrane at 1 uM after 60 mins relative to control. It is filed as cell membranes.
Sequence of Metabotropic glutamate receptor 5 (Rattus norvegicus) (P31424 21-1203 limits assumed): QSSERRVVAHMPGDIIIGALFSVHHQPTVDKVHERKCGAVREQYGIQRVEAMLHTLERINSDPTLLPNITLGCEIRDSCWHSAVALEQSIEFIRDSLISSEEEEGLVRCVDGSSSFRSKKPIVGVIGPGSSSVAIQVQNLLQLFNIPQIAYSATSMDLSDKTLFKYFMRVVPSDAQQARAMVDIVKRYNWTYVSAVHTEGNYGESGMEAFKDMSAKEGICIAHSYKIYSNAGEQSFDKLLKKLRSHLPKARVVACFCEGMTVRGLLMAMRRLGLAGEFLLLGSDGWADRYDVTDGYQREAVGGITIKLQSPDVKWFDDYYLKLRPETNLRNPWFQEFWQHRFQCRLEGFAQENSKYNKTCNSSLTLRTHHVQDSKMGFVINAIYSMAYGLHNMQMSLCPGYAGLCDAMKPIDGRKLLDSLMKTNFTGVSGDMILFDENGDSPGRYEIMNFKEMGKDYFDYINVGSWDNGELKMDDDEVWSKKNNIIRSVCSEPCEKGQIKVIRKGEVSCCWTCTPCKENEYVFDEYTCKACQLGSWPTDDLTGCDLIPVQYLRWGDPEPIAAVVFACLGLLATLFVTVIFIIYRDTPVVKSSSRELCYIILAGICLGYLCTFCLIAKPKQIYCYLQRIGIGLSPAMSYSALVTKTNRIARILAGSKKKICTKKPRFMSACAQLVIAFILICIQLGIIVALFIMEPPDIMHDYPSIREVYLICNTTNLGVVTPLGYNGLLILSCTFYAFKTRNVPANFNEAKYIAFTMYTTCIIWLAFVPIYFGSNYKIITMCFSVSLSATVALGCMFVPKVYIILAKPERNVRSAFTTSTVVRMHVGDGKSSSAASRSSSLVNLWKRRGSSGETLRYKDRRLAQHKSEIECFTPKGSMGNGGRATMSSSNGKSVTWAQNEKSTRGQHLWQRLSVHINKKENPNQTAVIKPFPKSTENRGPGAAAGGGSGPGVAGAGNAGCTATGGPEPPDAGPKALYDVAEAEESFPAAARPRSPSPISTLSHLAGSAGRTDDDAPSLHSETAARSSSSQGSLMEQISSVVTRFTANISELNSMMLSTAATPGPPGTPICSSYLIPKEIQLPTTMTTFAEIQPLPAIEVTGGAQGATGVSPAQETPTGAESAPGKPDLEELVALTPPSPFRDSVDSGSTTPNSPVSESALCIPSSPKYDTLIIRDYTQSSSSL
Conditions: not given
For orientation: Displacement assays read how much labelled ligand stays bound in the presence of the test substance.
For the molecule `O=S(=O)(c1ccc(F)cc1)c1cnc2cc(Cl)ccc2c1-c1ccc(Cl)cc1`, the inhibition (in general, how much of the control response was suppressed) is 92.8%.

Consider `O=S(=O)(c1ccc(F)cc1)c1cnc2ccc(F)cc2c1-c1ccc(Cl)cc1`, for which the inhibition came out at 76.3%.

`N#Cc1ccc2ncc(S(=O)(=O)c3ccc(F)cc3)c(-c3ccc(Cl)cc3)c2c1` had an inhibition of 39.7%.

In the case of `O=S(=O)(c1ccc(F)cc1)c1cnc2c(F)cccc2c1-c1ccc(Cl)cc1`, the inhibition came out at 91.5%.

With `O=S(=O)(c1ccc(F)cc1)c1cnc2c(F)cc(Cl)cc2c1-c1ccc(Cl)cc1`, the inhibition stood at 19%.

Molecule `O=S(=O)(c1ccc(F)cc1)c1cnc2ccc(Cl)cc2c1-c1ccc(Cl)cc1` registered an inhibition of 58.3%.

In turn, `N#Cc1ccc2c(-c3ccc(Cl)cc3)c(S(=O)(=O)c3ccc(F)cc3)cnc2c1` had an inhibition of 8.7%.

Another data set deals with Metabotropic glutamate receptor 5 (Homo sapiens, UniProt P41594). Put plainly: Negative allosteric modulation of human mGluR5a expressed in CHO cells assessed as reduction in DHPG-induced cytosolic Ca2+ influx after 10 to 20 mins by fluo-4/AM-dye based fluorometric analysis. It is filed as functional, cell-based.
Sequence of Metabotropic glutamate receptor 5 (Homo sapiens, UniProt P41594) (P41594 whole entry): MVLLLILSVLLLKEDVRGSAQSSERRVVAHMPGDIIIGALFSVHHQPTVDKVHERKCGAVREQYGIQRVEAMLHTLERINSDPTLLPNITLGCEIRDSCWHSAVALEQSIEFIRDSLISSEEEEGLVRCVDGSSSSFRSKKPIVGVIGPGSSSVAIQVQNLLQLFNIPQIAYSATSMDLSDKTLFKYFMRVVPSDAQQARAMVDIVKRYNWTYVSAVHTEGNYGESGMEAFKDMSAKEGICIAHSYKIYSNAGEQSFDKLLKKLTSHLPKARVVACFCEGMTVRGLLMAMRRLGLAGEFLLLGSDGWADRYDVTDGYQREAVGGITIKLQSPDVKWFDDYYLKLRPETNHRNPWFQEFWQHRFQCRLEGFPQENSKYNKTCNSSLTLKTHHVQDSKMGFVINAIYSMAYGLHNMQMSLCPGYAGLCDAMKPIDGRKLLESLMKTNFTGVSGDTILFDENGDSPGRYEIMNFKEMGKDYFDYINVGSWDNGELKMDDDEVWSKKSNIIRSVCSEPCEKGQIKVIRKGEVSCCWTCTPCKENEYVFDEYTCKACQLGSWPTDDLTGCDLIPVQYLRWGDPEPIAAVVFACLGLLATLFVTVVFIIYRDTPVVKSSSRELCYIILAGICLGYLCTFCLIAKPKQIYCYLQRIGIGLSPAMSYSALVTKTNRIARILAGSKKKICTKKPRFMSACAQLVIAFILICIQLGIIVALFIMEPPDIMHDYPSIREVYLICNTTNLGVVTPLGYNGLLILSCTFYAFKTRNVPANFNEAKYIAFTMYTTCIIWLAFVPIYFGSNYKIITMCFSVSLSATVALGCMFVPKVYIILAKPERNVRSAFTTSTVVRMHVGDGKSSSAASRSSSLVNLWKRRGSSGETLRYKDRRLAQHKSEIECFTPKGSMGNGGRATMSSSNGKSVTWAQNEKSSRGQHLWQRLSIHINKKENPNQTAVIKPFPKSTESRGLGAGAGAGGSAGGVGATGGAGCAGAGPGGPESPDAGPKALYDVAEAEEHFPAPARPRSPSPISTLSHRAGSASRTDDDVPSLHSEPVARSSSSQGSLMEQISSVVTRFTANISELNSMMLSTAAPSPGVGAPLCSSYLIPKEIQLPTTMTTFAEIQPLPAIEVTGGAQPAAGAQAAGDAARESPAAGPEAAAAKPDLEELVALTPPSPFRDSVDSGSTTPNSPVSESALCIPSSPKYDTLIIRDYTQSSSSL
Conditions: not given
As for `O=S(=O)(c1cc(Cl)cc(Cl)c1)c1cnc2c(F)cccc2c1-c1ccc(F)cc1`, the IC50 – broadly, the concentration at which inhibition is half-maximal – is 25 nM.

A further data set addresses Metabotropic glutamate receptor 5 (Rattus norvegicus, UniProt P31424). Put plainly: Displacement of [3H]M-MPEP from mGluR5 in Sprague-Dawley rat cerebrocortical membranes after 60 mins.
Conditions: not given
Regarding `O=S(=O)(c1cc(Cl)cc(Cl)c1)c1cnc2c(F)cccc2c1-c1ccc(F)cc1`, the affinity corresponds to a Ki of 6.8 nM.

As for `O=S(=O)(c1ccc(F)cc1)c1cnc2cc(Cl)ccc2c1-c1ccc(Cl)cc1`, the inhibition constant Ki – broadly, a measure of affinity in units of concentration, obtained from inhibition or displacement – is 110 nM.

Consider `O=S(=O)(c1ccc(F)cc1)c1cnc2ccc(F)cc2c1-c1ccc(Cl)cc1`, for which the affinity, expressed as Ki, was 180 nM.

The molecule `O=S(=O)(c1ccc(F)cc1)c1cnc2c(F)cccc2c1-c1ccc(Cl)cc1` yielded an inhibition constant (Ki) of 16 nM.

In another data set the test system is Liver. Put plainly: Intrinsic clearance in human liver microsomes at 2.5 uM assessed per gram of liver. It is filed as ADME, microsome.
Conditions: not given
Molecule `O=S(=O)(c1cc(Cl)cc(Cl)c1)c1cnc2c(F)cccc2c1-c1ccc(F)cc1` returned a CLint of 1.01 mL/min/g.

`O=S(=O)(c1ccc(F)cc1)c1cnc2cc(Cl)ccc2c1-c1ccc(Cl)cc1`: the CLint worked out at 0.21 mL/min/g.

The molecule `O=S(=O)(c1ccc(F)cc1)c1cnc2ccc(F)cc2c1-c1ccc(Cl)cc1` came in with a CLint of 0.12 mL/min/g.

`N#Cc1ccc2ncc(S(=O)(=O)c3ccc(F)cc3)c(-c3ccc(Cl)cc3)c2c1` gave a CLint of 0.01 mL/min/g.

In turn, `O=S(=O)(c1ccc(F)cc1)c1cnc2c(F)cccc2c1-c1ccc(Cl)cc1` came in with a CLint of 0.28 mL/min/g.

The molecule `O=S(=O)(c1ccc(F)cc1)c1cnc2c(F)cc(Cl)cc2c1-c1ccc(Cl)cc1` gave a CLint of 0.01 mL/min/g.

The molecule `COc1ccc(-c2c(S(=O)(=O)c3cccc(F)c3)cnc3cc(F)ccc23)cc1` returned a CLint of 1.89 mL/min/g.

In turn, `COc1ccc(-c2c(S(=O)(=O)c3cc(F)cc(F)c3)cnc3cc(F)ccc23)cc1` returned a CLint of 1.51 mL/min/g.

Turning to `O=S(=O)(c1cc(Cl)cc(Cl)c1)c1cnc2c(F)cccc2c1-c1cccc(F)c1`, the CLint was found to be 1.08 mL/min/g.

For the molecule `N#Cc1cccc(S(=O)(=O)c2cnc3c(F)cccc3c2-c2ccc(Cl)cc2)c1`, the CLint stood at 0.08 mL/min/g.

In the case of `O=S(=O)(c1ccc(F)cc1)c1cnc2c(F)cccc2c1-c1cccc(F)c1`, the CLint came out at 1.56 mL/min/g.

`O=S(=O)(c1ccc(F)cc1)c1cnc2ccc(Cl)cc2c1-c1ccc(Cl)cc1` showed a CLint of 0.01 mL/min/g.

In the case of `COc1cccc(S(=O)(=O)c2cnc3cc(F)ccc3c2-c2cccc(F)c2)c1`, the CLint turned out to be 3.36 mL/min/g.

Molecule `O=S(=O)(c1cccc(F)c1)c1cnc2c(F)cccc2c1-c1cccc(Cl)c1` showed a CLint of 0.56 mL/min/g.

`N#Cc1ccc2c(-c3ccc(Cl)cc3)c(S(=O)(=O)c3ccc(F)cc3)cnc2c1` gave a CLint of 0.01 mL/min/g.

For the molecule `O=S(=O)(c1ccc(F)c(F)c1)c1cnc2c(F)cccc2c1-c1ccccc1F`, the CLint came to 1.39 mL/min/g.

Test system in a further data set: not listed separately
Nature of the data set: Plasma concentration in ip dosed Wistar rat at anxiolytic MED administered as suspension after 45 mins during Vogel punished drinking conflict test. It is filed as ADME, organism-based.
Conditions: not given
The procedure, abridged:
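Vehicle was a suspension containing 5% Tween 80, given i.p. at the Vogel minimum effective dose. Plasma was sampled about 45 min after dosing, right after the Vogel punished drinking test.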
With `O=S(=O)(c1cc(Cl)cc(Cl)c1)c1cnc2c(F)cccc2c1-c1ccc(F)cc1`, the concentration at 0.75 h was found to be 119 nM.
